# Tests used:
# Format in all cases: functional
# COLO 205 [1] = experiment: Anticancer activity against Homo sapiens (human) COLO205 cells by SRB assay
# Outline: (§1)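 NCI 60-line panel, five tenfold dilutions from 10−4 to 10−8 M, growth read by sulforhodamine B staining against untreated controls. From the dose–response per line: GI50 (molar concentration giving half growth inhibition), TGI (molar concentration giving total growth inhibition, cytostatic) and LC50 (molar concentration killing 50% of initial cells, cytotoxic).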
# NCI-H460 [2] = experiment: Anticancer activity against Homo sapiens (human) NCI-H460 cells by SRB assay
# Outline: (§2)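 Five-dose NCI 60-cell-line panel testing at tenfold dilutions from 10−4 to 10−8 M, with growth read by sulforhodamine B protein staining. For each cell line: GI50 is the molar concentration giving half growth inhibition; TGI is total growth inhibition (cytostatic); LC50 is the molar concentration killing 50% of the initial cells (cytotoxic).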
# HT-29 = experiment: Anticancer activity against Homo sapiens (human) HT-29 cells assessed as cell growth at 10 uM by SRB assay; conditions: read-out: Activity
# Outline: (§3)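 NCI 60-cell human tumour panel (nine cancer types) screened at one concentration, 10−5 M. Cell growth estimated by sulforhodamine B protein staining and reported as percent growth of treated cells relative to untreated controls.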
# HCT-15 = experiment: Anticancer activity against Homo sapiens (human) HCT15 cells assessed as cell growth at 10 uM by SRB assay; conditions: read-out: Activity; outline: as §3
# HCT-116 [3] = experiment: Anticancer activity against Homo sapiens (human) HCT116 cells assessed as cell growth at 10 uM by SRB assay; conditions: read-out: Activity; outline: as §3
# COLO 205 [4] = experiment: Anticancer activity against Homo sapiens (human) COLO205 cells assessed as cell growth at 10 uM by SRB assay; conditions: read-out: Activity; outline: as §3
# HCC 2998 = experiment: Anticancer activity against Homo sapiens (human) HCC2998 cells assessed as cell growth at 10 uM by SRB assay; conditions: read-out: Activity; outline: as §3
# NCI-H460 [5] = experiment: Anticancer activity against Homo sapiens (human) NCI-H460 cells assessed as cell growth at 10 uM by SRB assay; conditions: read-out: Activity
# Outline: (§4)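 Single-dose screen in the NCI 60-human-tumour-cell-line panel (nine cancer types) at 10−5 M. Cell growth was estimated by sulforhodamine B protein staining and reported as percent growth of treated cells relative to untreated controls.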
# NCI-H522 = experiment: Anticancer activity against Homo sapiens (human) NCI-H522 cells by SRB assay; outline: as §2
# HOP-62 = experiment: Anticancer activity against Homo sapiens (human) HOP62 cells by SRB assay; outline: as §1
# A549 = experiment: Anticancer activity against Homo sapiens (human) A549/ATCC cells by SRB assay; outline: as §1
# EKVX = experiment: Anticancer activity against Homo sapiens (human) EKVX cells by SRB assay; outline: as §1
# SR = experiment: Anticancer activity against Homo sapiens (human) SR cells assessed as cell growth at 10 uM by SRB assay; conditions: read-out: Activity
# Outline: (§5)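 NCI 60-cell human tumour panel (leukemia, melanoma, lung, colon, CNS, breast, ovarian, prostate, renal lines) given a single 10−5 M dose. Growth is expressed as percent growth of treated cells relative to untreated controls, with cell growth/viability estimated by sulforhodamine B protein staining.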
# [6] = Anticancer activity against Homo sapiens (human) RPMI8266 cells assessed as cell growth at 10 uM by SRB assay; conditions: read-out: Activity; outline: as §4
# 786-0 = experiment: Anticancer activity against Homo sapiens (human) 786-0 cells by SRB assay; outline: as §1
# OVCAR-8 = experiment: Anticancer activity against Homo sapiens (human) OVCAR8 cells by SRB assay; outline: as §2
# OVCAR-5 = experiment: Anticancer activity against Homo sapiens (human) OVCAR5 cells by SRB assay; conditions: read-out: pTGI (converted); outline: as §2
# SK-MEL-5 = experiment: Anticancer activity against Homo sapiens (human) SK-MEL-5 cells by SRB assay; outline: as §2
# SK-MEL-28 = experiment: Anticancer activity against Homo sapiens (human) SK-MEL-28 cells by SRB assay; outline: as §2
# M14 = experiment: Anticancer activity against Homo sapiens (human) M14 cells by SRB assay; outline: as §1
# SNB-75 [7] = experiment: Anticancer activity against Homo sapiens (human) SNB75 cells by SRB assay; outline: as §2
# U-251 = experiment: Anticancer activity against Homo sapiens (human) U251 cells by SRB assay
# Outline: (§6)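 NCI five-dose follow-up on the 60-line human tumour panel at tenfold dilutions from 10−4 to 10−8 M, with growth read by sulforhodamine B protein assay against untreated controls. For each cell line, GI50 (half growth inhibition), TGI (total growth inhibition) and LC50 (50% death of initial cells) are calculated as molar concentrations.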
# A498 = experiment: Anticancer activity against Homo sapiens (human) A498 cells assessed as cell growth at 10 uM by SRB assay; conditions: read-out: Activity; outline: as §3
# SK-MEL-2 = experiment: Anticancer activity against Homo sapiens (human) SK-MEL-2 cells assessed as cell growth at 10 uM by SRB assay; conditions: read-out: Activity; outline: as §4
# SNB-19 = experiment: Anticancer activity against Homo sapiens (human) SNB19 cells assessed as cell growth at 10 uM by SRB assay; conditions: read-out: Activity; outline: as §4
# SNB-75 [8] = experiment: Anticancer activity against Homo sapiens (human) SNB75 cells assessed as cell growth at 10 uM by SRB assay; conditions: read-out: Activity; outline: as §4
# SF-539 = experiment: Anticancer activity against Homo sapiens (human) SF539 cells assessed as cell growth at 10 uM by SRB assay; conditions: read-out: Activity; outline: as §4
# SF-268 = experiment: Anticancer activity against Homo sapiens (human) SF268 cells assessed as cell growth at 10 uM by SRB assay; conditions: read-out: Activity; outline: as §4
# HCT-116 [9] = experiment: Anticancer activity against Homo sapiens (human) HCT116 cells by SRB assay; outline: as §1
# Hs-578T = experiment: Anticancer activity against Homo sapiens (human) Hs 578T cells by SRB assay; outline: as §1
# DU-145 = experiment: Anticancer activity against Homo sapiens (human) DU145 cells by SRB assay; outline: as §1
# UO-31 = experiment: Anticancer activity against Homo sapiens (human) UO31 cells by SRB assay; outline: as §6
# TK-10 [10] = experiment: Anticancer activity against Homo sapiens (human) TK10 cells by SRB assay; outline: as §6
# MDA-MB-468 = experiment: Anticancer activity against Homo sapiens (human) MDA-MB-468 cells assessed as cell growth at 10 uM by SRB assay; conditions: read-out: Activity; outline: as §4
# RXF 393 = experiment: Anticancer activity against Homo sapiens (human) RXF393 cells assessed as cell growth at 10 uM by SRB assay; conditions: read-out: Activity; outline: as §4
# TK-10 [11] = experiment: Anticancer activity against Homo sapiens (human) TK10 cells assessed as cell growth at 10 uM by SRB assay; conditions: read-out: Activity; outline: as §5
# ACHN = experiment: Anticancer activity against Homo sapiens (human) ACHN cells assessed as cell growth at 10 uM by SRB assay; conditions: read-out: Activity; outline: as §3
# [12] = read-out: pLC50 (the source's name) (converted)
compound,measurement,setting,value
O=c1sc2c(Cl)nc(-c3ccccc3)nc2n1-c1ccccc1,GI50,COLO 205 [1],11.2 µM
same,GI50,NCI-H460 [2],25.1 µM
same,growth at 10 µM,HT-29,10%
same,growth at 10 µM,HCT-15,28%
same,growth at 10 µM,HCT-116 [3],-53%
same,growth at 10 µM,COLO 205 [4],52%
same,growth at 10 µM,HCC 2998,90%
same,growth at 10 µM,NCI-H460 [5],78%
same,GI50,NCI-H522,1.23 µM
same,TGI,NCI-H522; read-out: pTGI (converted),3.02 µM
same,GI50,HOP-62,3.63 µM
same,CC50,HOP-62; [12],72.4 µM
same,TGI,HOP-62; read-out: pTGI (converted),15.5 µM
same,GI50,A549,43.7 µM
same,GI50,EKVX,25.7 µM
same,growth at 10 µM,SR,8%
same,growth at 10 µM,[6],75%
same,GI50,786-0,7.08 µM
same,TGI,786-0; read-out: pTGI (converted),56.2 µM
same,GI50,OVCAR-8,2.04 µM
same,TGI,OVCAR-8; read-out: pTGI,43.7 µM
same,TGI,OVCAR-5,45.7 µM
same,GI50,SK-MEL-5,15.5 µM
same,GI50,SK-MEL-28,3.39 µM
same,LC50,SK-MEL-28,69.2 µM
same,TGI,SK-MEL-28; read-out: pTGI (converted),13.2 µM
same,GI50,M14,3.8 µM
same,TGI,M14; read-out: pTGI (converted),35.5 µM
same,GI50,SNB-75 [7],1.86 µM
same,CC50,SNB-75 [7]; [12],56.2 µM
same,TGI,SNB-75 [7]; read-out: pTGI (converted),13.8 µM
same,GI50,U-251,3.72 µM
same,TGI,U-251; read-out: pTGI (converted),18.6 µM
same,growth at 10 µM,A498,44%
same,growth at 10 µM,SK-MEL-2,48%
same,growth at 10 µM,SNB-19,70%
same,growth at 10 µM,SNB-75 [8],12%
same,growth at 10 µM,SF-539,52%
same,growth at 10 µM,SF-268,52%
same,GI50,HCT-116 [9],2.09 µM
same,CC50,HCT-116 [9]; [12],9.55 µM
same,TGI,HCT-116 [9]; read-out: pTGI (converted),4.47 µM
same,GI50,Hs-578T,3.31 µM
same,TGI,Hs-578T; read-out: pTGI (converted),18.6 µM
same,GI50,DU-145,4.68 µM
same,CC50,DU-145; [12],81.3 µM
same,TGI,DU-145; read-out: pTGI (converted),23.4 µM
same,GI50,UO-31,1.32 µM
same,TGI,UO-31; read-out: pTGI (converted),2.88 µM
same,GI50,TK-10 [10],10.5 µM
same,growth at 10 µM,MDA-MB-468,20%
same,growth at 10 µM,RXF 393,-4%
same,growth at 10 µM,TK-10 [11],51%
same,growth at 10 µM,ACHN,42%
